Data on three molecules can be found in paper PMC11293135 (Journal of Nanobiotechnology, 2024).

Data set [1] relates to 4T1 cells. Put plainly: In vitro cytotoxicity, CCK-8 assay. In kind it is cell-based, murine. As to conditions: concentrations up to 50 μM, three days. Summed up: (§1)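 4T1 and HC11 cells were grown in RPMI-1640 with 10% FBS at 37 °C and 5% CO2. Cells were exposed to the azido-sugar test compound at 0–50 μM for 3 days. Viability was read by CCK-8.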
(Formazan colour is commonly taken as a measure of viable cells.)

In data set [2] the test system is HC11 cells. In words: In vitro cytotoxicity, CCK-8 assay. In kind it is cell-based, mouse. The settings on record: concentrations up to 50 μM, three days. Summed up:
as §1

For data set [3], the system named is DCs from TDLNs. Put plainly: DC maturation in TDLNs by flow cytometry. The data set is classed as in vivo, BALB/c mice. The settings on record: mean ± SD, n = 5. Summed up:
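Female BALB/c mice (5–6 weeks) received 1.0 × 10^6 4T1 cells s.c. in the flank. Once tumors reached ~150 mm3, click groups got azido-sugar 40 mg/kg i.p. daily for 3 days and others got PBS. All groups then received 5 mg/kg i.v. every 7 days (n = 5). TDLNs were digested with collagenase IV (37 °C, 1 h) and strained at 70 μm. Mature DCs were gated CD40+CD80+MHC II+CCR7+. Mean ± SD reported.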
Background: In flow cytometry, cells or beads pass a laser one at a time.

Data set [4] has as its system 4T1 tumor-bearing mice. In words: Treatment-related toxicity. In kind it is in vivo, BALB/c mice. The settings on record: 5 mg/kg. Summed up: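 Female BALB/c mice bearing ~150 mm3 s.c. 4T1 tumors were split into 5 groups (n = 5). Click groups were pretreated with azido-sugar 40 mg/kg i.p. daily for 3 days; others received PBS. Treatments at 5 mg/kg i.v. were given every 7 days. Body weight was recorded every 2 days for 14 days. Major organs were fixed in 4% paraformaldehyde, paraffin-embedded, and H&E stained.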

Data set [5] concerns PD-L1. As to conditions: DOX treatment; ref [41], [42]; cited from earlier work.
Data set [6] concerns 4T1 tumor-bearing mice. In words: In vivo MR-T1 mapping imaging. The arrangement: species or system BALB/c mice. The settings on record: by 3 h post-injection, 1 mg/kg i.v., n = 3. Summed up:
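4T1 flank tumors were raised in female BALB/c mice (1.0 × 10^6 cells s.c.), n = 3 per group. The click group received azido-sugar 40 mg/kg i.p. once daily for 3 days; the other groups received PBS. Mice were then injected i.v. with 150 μL (1 mg/kg) of Gd probe or Gd-DOTA. T1 mapping was done before injection and at 1, 2, 3 and 4 h, and tumor 1/T1 values were quantified.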

The structures appear in SMILES notation. Where a name gives a salt, the structure may show the parent alone.

Consider `CC(=O)OC[C@H]1OC(OC(C)=O)[C@@H](NC(=O)CN=[N+]=[N-])[C@@H](OC(C)=O)[C@@H]1OC(C)=O` (stereo partly shown) [Ac4ManNAz, tetraacetyl-N-azidoacetylmannosamine], for which the “Cytotoxicity to 4T1 cells” value in data set [1] was “no significant harm”. Moreover, the “Cytotoxicity to HC11 cells” value in data set [2] is on record as “no significant harm”.
Turning to `COc1cccc2c1C(=O)c1c(O)c3c(c(O)c1C2=O)C[C@@](O)(C(=O)CO)C[C@@H]3O[C@H]1C[C@H](N)[C@H](O)[C@H](C)O1` [DOX, Doxorubicin hydrochloride], the “MHC-II expression in TDLNs” value in data set [3] turned out to be 45.04 ± 1.85%. Further, the Body weight change result in data set [4] (measured every two days for 14 days, n = 5) was “severe weight loss”. Also, the “H&E analyses on major organs compared to PBS-treated mice” value in data set [4] (end of antitumor study) is given as “substantial damage”. Also, the “PD-L1 expression of 4T1 cells” value in data set [5] is on record as “elevation in PD-L1 expression”.
For `O=C([O-])CN1CCN(CC(=O)[O-])CCN(CC(=O)[O-])CCN(CC(=O)[O-])CC1.[Gd+3]` [Gd-DOTA], in data set [6], the “Tumor MR signal” value is listed as “returned to baseline levels”.
